Experimental data taken from ChEMBL document CHEMBL1255256, “Bobel-24 activity against Cryptosporidium parvum in cell culture and in a SCID mouse model” (Antimicrob Agents Chemother, 2008).
The source made the active and inactive calls. No cut-off for these calls is given here.

Key:
[1] = tested on: Cryptosporidium parvum; experiment: Antimicrobial activity against Cryptosporidium parvum infected in SCID mouse assessed as decrease in oocyst shedding at 125 mg/kg/day, po for 2 weeks and measured every 3 days during treatment; format: functional, organism-based
In short: (§1)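 Female C.B-17 SCID mice, 7 weeks old, infected orally with 1 × 10^7 oocysts in PBS; chronic infection allowed for 25 days. Compound suspended with polyvinylpyrrolidone, given orally at 250 (n=10) or 125 (n=10) mg/kg/day for 2 weeks; controls were PVP in water and untreated mice. Oocysts per 50 μl concentrated feces counted by IIF every 3 days; ANOVA with LSD.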

[2] = tested on: Cryptosporidium parvum; experiment: Antiparasitic activity against Cryptosporidium parvum sprozoites assessed as growth inhibition at 90 uM after 48 hrs; format: functional; conditions: read-out: GI
In short: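 Excysted sporozoite suspension incubated with 90 μM compound at 37°C for 30 min, then used to infect confluent HCT-8 monolayers. Developmental stages counted after rhodamine-C3C3 mAb staining, 30 fields/well, four replicate wells; percent inhibition versus medium control and inhibition score.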

[3] = tested on: HCT-8; experiment: Cytotoxicity against human HCT8 cells assessed as cell viability by MTT assay; format: cell-based
In short: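 HCT-8 cells exposed to compound and viability measured by MTT assay as percent viable cells.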

[4] = tested on: Cryptosporidium parvum; experiment: Antimicrobial activity against Cryptosporidium parvum infected in SCID mouse assessed as decrease in oocyst shedding at 125 mg/kg/day, po for 2 weeks and measured 3 to 7 days after treatment; format: functional, organism-based; in short: as §1
[5] = tested on: Cryptosporidium parvum; experiment: Antiparasitic activity against Cryptosporidium parvum infected into human HCT-8 cells assessed as growth inhibition at 45 uM after 48 hrs; format: functional; conditions: HCT-8, 48 h, read-out: GI
In short: (§2)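 HCT-8 monolayers inoculated with 8 × 10^5 oocysts/ml, then incubated with 90, 45 or 22 μM compound (DMSO stock diluted in PBS). Fixed cultures stained with rhodamine-C3C3 mAb; developmental stages (meronts, gamonts) counted per field over 30 fields, mean of four replicate wells ± SD; percent growth inhibition versus medium and inhibition score (0–4).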

[6] = tested on: Cryptosporidium parvum; experiment: Antimicrobial activity against Cryptosporidium parvum infected in HCT8 cells assessed as growth inhibition rate at 22 to 90 uM after 48 hrs; format: functional, organism-based; conditions: HCT-8; in short: as §2
[7] = tested on: Cryptosporidium parvum; experiment: Antimicrobial activity against Cryptosporidium parvum DE infected in HCT8 cells assessed as growth inhibition at 90 uM after 24 hrs; format: functional; conditions: HCT-8, 24 h, read-out: GI
In short: (§3)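 Confluent HCT-8 monolayers inoculated with 8 × 10^5 excysted oocysts/ml, then infected cells treated with 90 μM compound (DMSO stock diluted in PBS) at 37°C in 5% CO2 (24 h per table footnote; 48 h per text). Fixed cells stained with rhodamine-labeled C3C3 mAb; meronts and gamonts counted in 30 fields/well, four replicate wells; percent inhibition and inhibition score versus medium control.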

[8] = tested on: Cryptosporidium parvum; experiment: Antimicrobial activity against Cryptosporidium parvum infected in SCID mouse assessed as decrease in oocyst shedding at 250 mg/kg/day, po for 2 weeks and measured 3 to 7 days after treatment; format: functional, organism-based; in short: as §1
[9] = tested on: Cryptosporidium parvum; experiment: Antiparasitic activity against Cryptosporidium parvum infected into human HCT-8 cells assessed as growth inhibition at 90 uM after 48 hrs; format: functional; conditions: HCT-8, 48 h, read-out: GI; in short: as §3
[10] = tested on: Cryptosporidium parvum; experiment: Antimicrobial activity against Cryptosporidium parvum infected in HCT8 cells assessed as decrease in parasite count at 22 to 90 uM after 48 hrs; format: functional, organism-based; conditions: HCT-8; in short: as §2
[11] = tested on: Cryptosporidium parvum; experiment: Antiparasitic activity against Cryptosporidium parvum infected into human HCT-8 cells assessed as growth inhibition at 22 uM after 48 hrs; format: functional; conditions: HCT-8, 48 h, read-out: GI; in short: as §2
[12] = tested on: Cryptosporidium parvum; experiment: Antimicrobial activity against Cryptosporidium parvum infected in HCT8 cells assessed as growth inhibition at 90 uM pretreated for 30 min before infection measured after 48 hrs; format: functional; conditions: HCT-8, read-out: GI
In short: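 HCT-8 cells preincubated with 90 μM compound at 37°C for 30 min, then infected with excysted oocysts (8 × 10^5/ml). Meronts and gamonts counted after rhodamine-C3C3 mAb staining, 30 fields/well, four replicate wells; percent inhibition versus medium control and inhibition score.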

Oc1c(I)cc(I)cc1I
Activity [1]: Active
inhibition of growth at 90 µM [2]: 27.8%
Activity [3]: Non-toxic
Activity [4]: inactive
inhibition of growth at 45 µM [5]: 92.5%
Activity [6]: Dose-dependent effect
inhibition of growth at 90 µM [7]: 99.6%
Activity [8]: inactive
inhibition of growth at 90 µM [9]: 96.5%
Activity [10]: Dose-dependent effect
inhibition of growth at 22 µM [11]: 50.1%
inhibition of growth at 90 µM [12]: 36%
